# Like-named read-outs stand apart in the source and are kept apart here. Marks after values point to notes of the source that are not given here.
# Assays:
# COX‐2 = biological target: T1, COX‐2 (Canis lupus familiaris, UniProt Q8SPQ9); assay type: cell-based, dog
# T1 sequence (Q8SPQ9 18-604): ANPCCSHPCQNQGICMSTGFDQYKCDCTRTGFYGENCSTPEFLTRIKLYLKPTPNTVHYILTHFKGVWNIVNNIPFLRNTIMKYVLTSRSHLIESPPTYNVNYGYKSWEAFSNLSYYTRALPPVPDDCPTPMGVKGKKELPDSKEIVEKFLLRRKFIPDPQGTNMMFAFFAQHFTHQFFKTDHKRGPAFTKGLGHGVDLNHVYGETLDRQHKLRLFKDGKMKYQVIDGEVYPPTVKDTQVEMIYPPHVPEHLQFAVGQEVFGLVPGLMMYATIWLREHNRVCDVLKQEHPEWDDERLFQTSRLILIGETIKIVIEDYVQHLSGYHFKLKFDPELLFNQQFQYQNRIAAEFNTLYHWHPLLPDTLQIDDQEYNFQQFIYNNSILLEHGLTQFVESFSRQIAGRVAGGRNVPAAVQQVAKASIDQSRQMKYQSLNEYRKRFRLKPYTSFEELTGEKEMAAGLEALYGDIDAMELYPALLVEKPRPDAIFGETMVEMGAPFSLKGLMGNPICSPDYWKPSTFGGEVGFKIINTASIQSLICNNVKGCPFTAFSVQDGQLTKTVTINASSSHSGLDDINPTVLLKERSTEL
# Method in brief: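 Citrated blood from three male and three female Beagles was held 4–6 h at ca 2–8°C. Duplicates received test compound at final 100, 30, 10, 3, 1, 0.3, 0.1 or 0 µM (one enantiomer max 30 µM; 0.4% DMSO) with LPS 1 µg/ml final, for 24 h at ca 37°C with orbital agitation. Plasma PGE2 was measured by ELISA (1:1000). Per-dog Hill fits gave IC50 and gamma; IC20/IC80 were derived.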
# COX‐1 = biological target: T2, COX‐1 (Canis lupus familiaris, UniProt Q8HZR1); assay type: cell-based, dog; settings: Hill equation fit of TXB2 formation; mean of six dogs
# T2 sequence (Q8HZR1 28-603): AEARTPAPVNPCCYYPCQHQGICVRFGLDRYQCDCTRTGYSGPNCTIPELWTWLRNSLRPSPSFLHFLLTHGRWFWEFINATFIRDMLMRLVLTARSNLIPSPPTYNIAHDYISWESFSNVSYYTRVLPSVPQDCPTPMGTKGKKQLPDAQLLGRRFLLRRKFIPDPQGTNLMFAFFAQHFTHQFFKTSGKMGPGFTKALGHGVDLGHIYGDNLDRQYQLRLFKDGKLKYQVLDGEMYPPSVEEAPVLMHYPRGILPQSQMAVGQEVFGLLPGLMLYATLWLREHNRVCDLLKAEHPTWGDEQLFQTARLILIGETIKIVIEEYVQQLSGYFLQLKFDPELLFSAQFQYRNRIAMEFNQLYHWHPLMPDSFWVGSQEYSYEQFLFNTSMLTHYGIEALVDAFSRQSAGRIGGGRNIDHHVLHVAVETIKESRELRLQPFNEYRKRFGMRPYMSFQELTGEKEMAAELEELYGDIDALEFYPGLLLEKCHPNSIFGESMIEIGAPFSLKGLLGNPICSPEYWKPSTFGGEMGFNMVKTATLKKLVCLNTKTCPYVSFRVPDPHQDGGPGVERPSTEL
# Method in brief: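 Whole blood from six male Beagles was drawn without anticoagulant and used at once. Duplicate incubations received test compound at final 500, 300, 100, 30, 10, 3, 1 or 0 µM (0.4% v/v DMSO) plus PBS, for 1 h at ca 37°C with gentle shaking. Serum TXB2 was measured by ELISA (1:3000, 412 nm). Per-dog 4-parameter Hill fits gave IC50 and gamma, and IC20/IC80 were calculated from these.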
# COX‐1/COX‐2 [1] = assay: Selectivity for COX‐2 inhibition; assay type: cell-based; settings: dog whole blood, not corrected for blood cell partitioning
# Method in brief: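 Selectivity was the quotient of mean IC50 values (six Beagles each) from two canine whole blood assays. One was clotting-induced TXB2 (COX-1; unanticoagulated blood, 1 h, ca 37°C). The other was LPS-induced PGE2 (COX-2; citrated blood, 1 µg/ml LPS, 24 h). Both were read by ELISA and Hill-fitted. IC50 ratios were tested by paired t test, and compounds by one-way ANOVA/Tukey.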
# [2] = system: PGE2 formation in gastric mucosa; settings: rat carrageenan model, dose of 40 mg/kg; ref Iñiguez et al. (2010); cited from earlier work
# COX‐1/COX‐2 [3] = settings: cited from earlier work
# [4] = whole blood concentration, not corrected for blood cell partitioning
# [5] = ref King et al., 2010, McCann et al., 2004
compound,measurement,setting,value
NS(=O)(=O)c1ccc(N2N=C(C(F)(F)F)C[C@@H]2c2ccc(F)cc2F)cc1 [(R)‐(+)‐Enflicoxib],IC50 for COX‐2 inhibition expressed as blood level,COX‐2; [4],> 12 µg/mL
same,IC80 for COX‐2 inhibition expressed as blood level,COX‐2; [4],> 12 µg/mL
NS(=O)(=O)c1ccc(N2N=C(C(F)(F)F)C[C@H]2c2ccc(F)cc2F)cc1 [(S)‐(‐)‐Enflicoxib],"Gamma (sigmoidicity factor), COX‐2","COX‐2; Hill equation fit of PGE2 formation, mean of six dogs",2.7
same,"Gamma (sigmoidicity factor), COX‐1",COX‐1,1.8
same,Ratio IC50 (COX‐1/COX‐2),COX‐1/COX‐2 [1],3.77‡
same,inhibition of PGE2 formation in gastric mucosa,[2],18%
CC(C(=O)O)c1ccc2c(c1)[nH]c1ccc(Cl)cc12 (stereo not shown) [carprofen],COX‐2 selectivity ratio,"COX‐1/COX‐2 [3]; ref Briedeau et al., 2001",~6.5
COc1ccc(-c2cc(C(F)F)nn2-c2ccc(S(N)(=O)=O)cc2)cc1F [deracoxib],COX‐2 selectivity ratio,COX‐1/COX‐2 [3]; [5],48.5
CC1(C)OC(=O)C(OCC2CC2)=C1c1ccc(S(C)(=O)=O)cc1 [firocoxib],COX‐2 selectivity ratio,COX‐1/COX‐2 [3]; [5],384
CCc1ccc(Nc2c(F)c(F)cc(F)c2F)c(CC(=O)O)c1 [robenacoxib],COX‐2 selectivity ratio,COX‐1/COX‐2 [3]; [5],129

# From paper PMC9306928 (Journal of Veterinary Pharmacology and Therapeutics, 2022)
